How the values were obtained:
[1] = biological target: T1, ATP-dependent translocase ABCB1 (Homo sapiens, UniProt P08183); test: Ratio of rhodamine123 uptake in MDR1 transfected cells vs parental L5178Y cells at 30 uM; type: functional, cell-based; conditions: mouse
Summary of the method: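 Fluorescence activity ratio at 30 µM compound. L5178Y parental and L5178YvMDR cells (2 × 10⁶/mL, serum-free McCoy's 5A) preincubated 10 min at room temperature with compound, then rhodamine 123 (5.2 µM final) added for 20 min at 37 °C. After two PBS washes, 1 × 10⁴ cells read by flow cytometry. Ratio calculated from uptake in treated versus untreated control cells. Mean of two determinations.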

[2] = biological target: T1, ATP-dependent translocase ABCB1; test: Inhibition of P-glycoprotein
Summary of the method: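 Rhodamine 123 uptake in L5178YvMDR mouse T-lymphoma cells and the parental line, 2 × 10⁶ cells/mL in serum-free McCoy's 5A. Compound preincubated 10 min at room temperature, then rhodamine 123 (5.2 µM final) added for 20 min at 37 °C. Cells washed twice in PBS and 1 × 10⁴ cells read by flow cytometry. IC50 taken from sigmoidal curve of fluorescence activity ratio versus concentration. Mean of two determinations.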

[3] = system: L5178Y; test: Cytotoxicity against mouse L5178Y cell line; type: functional, cell-based
Summary of the method: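 MTT assay on L5178Y mouse T-lymphoma parental cells or the L5178YvMDR (mdr1-transfected) subline. Compound-treated cells cultured 48 h at 37 °C under 5% CO2. MTT added (0.5 mg/mL final) for another 4 h at 37 °C. Formazan dissolved in 10% SDS in 0.01 M HCl overnight, then absorbance read. Absorbance corrected for cell control and compound, IC50 taken from sigmoidal curve. Mean of two determinations.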

T1 sequence (P08183 whole entry): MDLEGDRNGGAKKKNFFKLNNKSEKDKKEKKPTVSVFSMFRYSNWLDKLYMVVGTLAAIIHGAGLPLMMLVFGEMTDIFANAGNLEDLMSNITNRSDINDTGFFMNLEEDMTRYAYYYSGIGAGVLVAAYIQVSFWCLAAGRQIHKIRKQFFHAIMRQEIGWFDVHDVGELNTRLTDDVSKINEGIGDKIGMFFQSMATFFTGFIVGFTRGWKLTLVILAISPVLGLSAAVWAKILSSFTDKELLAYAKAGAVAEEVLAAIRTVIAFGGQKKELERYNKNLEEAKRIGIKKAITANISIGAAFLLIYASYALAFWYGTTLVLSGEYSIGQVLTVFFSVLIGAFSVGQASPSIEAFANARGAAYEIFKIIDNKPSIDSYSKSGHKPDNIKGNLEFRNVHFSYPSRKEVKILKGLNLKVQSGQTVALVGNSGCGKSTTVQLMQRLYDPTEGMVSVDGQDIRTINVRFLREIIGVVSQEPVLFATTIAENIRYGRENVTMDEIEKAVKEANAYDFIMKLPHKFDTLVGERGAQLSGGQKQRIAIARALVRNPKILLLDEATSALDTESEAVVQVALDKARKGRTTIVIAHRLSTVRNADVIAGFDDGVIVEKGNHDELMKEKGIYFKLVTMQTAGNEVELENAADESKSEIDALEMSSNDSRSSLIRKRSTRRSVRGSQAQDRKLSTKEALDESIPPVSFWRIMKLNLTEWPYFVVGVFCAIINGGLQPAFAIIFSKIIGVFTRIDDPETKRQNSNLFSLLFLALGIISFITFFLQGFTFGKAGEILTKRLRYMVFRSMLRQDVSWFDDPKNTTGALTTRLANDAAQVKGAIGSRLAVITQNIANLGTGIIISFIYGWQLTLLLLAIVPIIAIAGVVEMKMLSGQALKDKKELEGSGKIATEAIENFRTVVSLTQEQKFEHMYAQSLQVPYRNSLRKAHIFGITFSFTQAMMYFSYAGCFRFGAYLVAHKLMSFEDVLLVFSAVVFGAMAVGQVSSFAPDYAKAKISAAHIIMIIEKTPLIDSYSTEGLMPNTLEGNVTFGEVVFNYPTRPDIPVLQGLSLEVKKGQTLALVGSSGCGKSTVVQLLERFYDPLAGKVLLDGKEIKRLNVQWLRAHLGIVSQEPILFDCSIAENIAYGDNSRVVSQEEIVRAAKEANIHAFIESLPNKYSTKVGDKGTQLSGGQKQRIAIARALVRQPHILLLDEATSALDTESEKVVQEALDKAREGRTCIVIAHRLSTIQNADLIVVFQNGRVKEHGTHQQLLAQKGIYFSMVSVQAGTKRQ

Structure (SMILES)	Ratio [1]	IC50 [2]	IC50 [3]
COC(=O)N1C2C3C4N(C(=O)OC)C5C(C1[C@]5(CO)[C@H]3c1ccccc1)[C@@H](c1ccccc1)[C@@]24CO	21.6	3.8 µM	–
O=C(Oc1ccccc1)N1C2C3C4N(C(=O)Oc5ccccc5)C5C(C1[C@]5(CO)[C@H]3c1ccccc1)[C@@H](c1ccccc1)[C@@]24CO	30.8	< 1 µM	12.7 µM
CC(C)(C)OC(=O)N1C2C3C4N(C(=O)OC(C)(C)C)C5C(C1[C@]5(CO)[C@H]3c1ccccc1)[C@@H](c1ccccc1)[C@@]24CO	33	6.1 µM	2.5 µM
OC[C@]12C3C4C1N(Cc1ccccc1)C1C(C(N3Cc3ccccc3)[C@]1(CO)[C@H]4c1ccccc1)[C@H]2c1ccccc1	26.5	< 1 µM	11.9 µM
CN1C2C3C4N(C)C5C(C1[C@]5(CO)[C@H]3c1ccccc1)[C@@H](c1ccccc1)[C@@]24CO	34.3	17.6 µM	7.1 µM
